Non-standard residues stand in square brackets, D forms with d. No end group written: not given here. pS = N[C@@H](COP(=O)(O)O)C(=O)O
What was measured:
dullard = settings: dullard-catalyzed hydrolysis of generic substrate; cited from earlier work
Dullard 46–244 [1] = target: T1, Dullard 46–244 (Homo sapiens, UniProt O95476); assay: Biomol Green phosphate reagent; format: biochemical; settings: values in parentheses, 25 °C
T1 sequence (O95476 46-244): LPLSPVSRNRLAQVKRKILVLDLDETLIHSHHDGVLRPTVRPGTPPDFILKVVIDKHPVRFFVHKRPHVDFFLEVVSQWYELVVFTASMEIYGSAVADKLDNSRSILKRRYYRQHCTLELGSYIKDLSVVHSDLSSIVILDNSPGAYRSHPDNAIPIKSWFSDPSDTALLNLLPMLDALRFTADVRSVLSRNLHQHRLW
In short: (§1)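 Dullard residues 46–244 expressed in E. coli and purified to >95% by SDS/PAGE. Substrates were Pro/Thr/Ser-containing phosphoserine nonapeptides representing lipin1 phosphorylation sites. Dephosphorylation was followed as phosphate release under steady-state conditions to derive kcat/Km. The MESG-coupled assay and the molybdate green assay were used as independent read-outs.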

Dullard 46–244 [2] = target: T1, Dullard 46–244; assay: MESG-coupled phosphatase assay; format: biochemical; settings: MESG-coupled phosphatase assay (EnzChek E-6646), 25°C
In short: as §1

Row | Compound | Km (dullard) | kcat (dullard) | kcat/Km (dullard) | kcat (Dullard 46–244 [1]) | Km (Dullard 46–244 [1]) | kcat/Km (Dullard 46–244 [1]) | kcat/Km (Dullard 46–244 [2])
1 | O=[N+]([O-])c1ccc(OP(=O)(O)O)cc1 [pNPP, p-nitrophenyl phosphate] | 18000 µM | 1 s⁻¹ | 56 M⁻¹ s⁻¹ |  |  |  | 
2 | DNMNT[pS]EDE [S176] |  |  |  | > 0.5 s⁻¹ |  |  | 
3 | PIL[pS]EGASR [S110] |  |  |  | 0.28 ± 0.02 s⁻¹ | 700 µM | 400 M⁻¹ s⁻¹ | 650 M⁻¹ s⁻¹
4 | SGSRP[pS]TP [S248] |  |  |  | 0.01 ± 0.002 s⁻¹ | 700 µM | 14 M⁻¹ s⁻¹ | 750 M⁻¹ s⁻¹

Reference: PMC3338355 (Biochemistry, 2011)
